PLCb3 inh = inhibitors of human phospholipase C beta3; inhibition, % at 12.2 µM; Purified PLC-beta3, fluorogenic substrate, fluorescence; Q01970; AID 720704; 0.18% of 370,000 active; in the data active = inhibition above about 11%
sPLA2-III inh = Blocks human group III sPLA2 activity | Q9NZ20 | QFRET BODIPY PC-A2 liposome hydrolysis, fluorescence | inhibition, % at 12.2 µM | 0.56% of 370,000 active | AID 743126;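 active = inhibition above mean plus 3 SD of compounds lying within the high and low control bounds, cut at about 19% in these data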
PLCg1 inh = inhibitors of human phospholipase C gamma1; P19174; purified PLC-gamma1, fluorogenic substrate, fluorescence; inhibition, % at 12.2 µM; 0.84% of 370,000 active
proCasp3 act = activators of human procaspase-3. P42574. recombinant procaspase-3 D3A, Ac-DEVD-pNA absorbance 405 nm. activation, % at 8.5 µM. 0.11% of 330,000 active. AID 463141;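 active = activation above the mean of all tested compounds plus 3 SD, cut at about 21% in these data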
Target sequence (P42574 whole entry D9A/D28A/D175A): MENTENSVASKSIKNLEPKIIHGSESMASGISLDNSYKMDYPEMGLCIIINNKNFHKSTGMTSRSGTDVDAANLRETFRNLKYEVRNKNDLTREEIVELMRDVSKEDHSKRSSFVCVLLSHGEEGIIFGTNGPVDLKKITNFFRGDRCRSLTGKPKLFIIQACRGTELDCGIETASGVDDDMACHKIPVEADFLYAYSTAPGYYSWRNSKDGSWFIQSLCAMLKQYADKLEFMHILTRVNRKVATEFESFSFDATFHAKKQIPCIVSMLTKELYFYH
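Test system: Procaspase-3 D3A mutant, all three cleavage aspartates alanine | Dosing: Single dose, 8.5 µM nominal compound, 0.8% DMSO | Schedule: 1 h preincubation, 2 h reaction | Technique: 405 nm absorbance of p-nitroaniline, reads at 0 and 120 min | Repeats: One well per compound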
proCasp7 act = activates human procaspase-7, counter-screen for procaspase-3 activators; P55210; recombinant procaspase-7, Ac-DEVD-pNA absorbance 405 nm; D23A/D198A/D206A triple mutant, cannot self-cleave; scale: DMSO 0, 5 µM enzyme 100; activation, % at 8.5 µM; 0.093% of 330,000 active; AID 463210;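 active = percent activation above the screen-wide mean plus 3 SD, cut at about 25% in these data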
Target sequence (P55210 whole entry D23A/D198A/D206A): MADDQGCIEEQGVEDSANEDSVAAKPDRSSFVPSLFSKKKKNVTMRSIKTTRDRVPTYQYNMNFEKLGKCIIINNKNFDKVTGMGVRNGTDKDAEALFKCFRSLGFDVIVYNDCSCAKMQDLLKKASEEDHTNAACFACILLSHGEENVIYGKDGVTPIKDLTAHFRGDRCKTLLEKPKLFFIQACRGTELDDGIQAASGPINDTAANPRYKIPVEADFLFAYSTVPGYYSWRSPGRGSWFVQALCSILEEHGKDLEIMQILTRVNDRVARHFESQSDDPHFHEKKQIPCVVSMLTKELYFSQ
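Assay system: Uncleavable procaspase-7 mutant enzyme | Input: 2 µM procaspase-7 mutant as dispensed | Timing: 1 h compound preincubation, 2 h substrate cleavage, 25 °C | Repeats: One well per compound | Control set: DMSO wells as 0%, DMSO with 5 µM added PC-7 as 100% | Technique: Epi-absorbance of released pNA at 405 nm, two timepoints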
PLCg1 ctr = counter-screen for PLC-beta3 inhibitors: inhibitors of human PLC-gamma1; shares compounds with PLCg1 inh; purified PLC-gamma1, fluorogenic substrate, fluorescence; inhibition, % at 12.3 µM; 3.1% of 3,300 active; AID 743258
PLCb3 confirm = confirmation of human PLC-beta3 inhibitors; shares compounds with PLCg1 inh; purified PLC-beta3, fluorogenic substrate fluorescence; inhibition, % at 12.3 µM; 1% of 3,300 active; AID 743261; in the data active = inhibition above about 11%
Of the large screens only hits and unclear results are named; the others gave an inactive call (follow-up assays come after a bar, where shown); ! = not confirmed by another sample. Sampled rows, rich in hits. Any-hit rate of the full collection: about 1.6%. Rule as the data show it, unless noted: active = inhibition above about 9.5%; inactive = the rest.

CN(C)CCCNc1nc2sc3c(c2c(=O)n1CCc1ccccc1)CCCCC3	none
C/C(CC(=O)Nc1ccccc1C)=N\NC(=O)Cc1csc(N)n1	PLCg1 inh 9.9 | PLCg1 ctr inactive | PLCb3 confirm inactive
CC(=O)c1ccc(OCC(C)C)c(CC(C(N)=O)C(N)=O)c1	PLCb3 inh 12 | PLCg1 ctr inactive | PLCb3 confirm inactive
O=C(CSc1ncn[nH]1)Nc1ccc2c(c1)CCC2	PLCb3 inh 13 | PLCg1 ctr inactive | PLCb3 confirm inactive
O=C1[C@H](Cc2ccccc2)NCC=CC[C@@H](c2ccc(Cl)cc2)N1Cc1ccccc1	none (no result: proCasp3 act, proCasp7 act)
Cn1c(=O)c2c(nc(NCc3cccnc3)n2Cc2cccc(C(F)(F)F)c2)n(C)c1=O	PLCg1 inh 12.0 | PLCg1 ctr inactive | PLCb3 confirm inactive
Cc1cc(C(=O)O)c(CCCN)s1	PLCb3 inh 12 | PLCg1 ctr inactive | PLCb3 confirm inactive
Cc1cc(C)nc(Nc2nc(C(N)c3ccccc3)cs2)n1 (stereo unspecified)	none (no result: proCasp3 act, proCasp7 act)
Cc1[nH][nH]c(=O)c1C(c1ccc(-c2ccc(F)cc2)o1)c1c(C)[nH][nH]c1=O	PLCg1 inh 10.6 | PLCg1 ctr inactive | PLCb3 confirm inactive
CCOC(=O)CN(C(=O)Cn1nnc(-c2ccc(C)cc2)n1)C(CC)C(=O)NC1CCCC1 (stereo unspecified)	PLCg1 inh 13 | PLCg1 ctr inactive | PLCb3 confirm inactive
Cc1ccc(NC(=O)c2cccc(NC3=NC4CS(=O)(=O)CC4S3)c2)cc1 (stereo unspecified)	none
O=C(CCS(=O)(=O)c1ccccc1F)Nc1ccc(N2CCN(Cc3ccccc3)CC2)cc1	PLCg1 inh 10.5 | PLCg1 ctr inactive | PLCb3 confirm inactive
CN1C(=O)N(CC(=O)Nc2cccc(S(=O)(=O)N(C)c3ccccc3)c2)C(=O)C12CCCCC2	PLCg1 inh 14 (no result: proCasp3 act, proCasp7 act) | PLCg1 ctr inactive | PLCb3 confirm inactive
CC1CCCCC1NC(=O)c1cccc(NC2=NC3CS(=O)(=O)CC3S2)c1 (stereo unspecified)	PLCg1 inh 10.0 | PLCg1 ctr inactive | PLCb3 confirm inactive
Cc1cc(C)c(S(=O)(=O)N2CCOC23CCN(S(C)(=O)=O)CC3)c(C)c1	none (no result: proCasp3 act, proCasp7 act)
CCc1c(N)nc(N)nc1Nc1ccccc1Cl	PLCb3 inh 11, PLCg1 inh 11 (no result: proCasp3 act, proCasp7 act) | PLCg1 ctr inactive | PLCb3 confirm inactive
CCCCCCCCN1CCS(=O)(=O)N(Cc2ccc(C)cc2)C(C(=O)OC)C1 (stereo unspecified)	none (no result: proCasp3 act, proCasp7 act)
CCCCNC(=O)CSc1nc2ccccc2c(=O)n1CC1COc2ccccc2O1 (stereo unspecified)	PLCg1 inh 13 | PLCg1 ctr inactive | PLCb3 confirm inactive
O=C(C[n+]1cccc(/C=N/O)c1)N(Cc1ccccc1)Cc1ccccc1	none
O=C(NNC(=O)c1ccncc1)Nc1ccccc1	none
COc1ccc(C2=NN(C(=O)CCCC(=O)O)C(c3cn(-c4ccccc4)nc3-c3ccccc3)C2)cc1 (stereo unspecified)	PLCg1 inh 14 | PLCg1 ctr inactive | PLCb3 confirm inactive
O=C(Cc1ccc(-n2cccc2)cc1)N1CCc2ccccc21	PLCg1 inh 9.9 | PLCg1 ctr inactive | PLCb3 confirm inactive
CC1CCN(c2nc3c(c(=O)n(C)c(=O)n3C)n2Cc2ccccc2)CC1	none
O=[N+]([O-])c1ccc(Cl)c(S(=O)(=O)NCCc2ccccn2)c1	none
O=C(NCCOCC(F)(F)C(F)F)c1cc(F)c(F)cc1Cl	PLCg1 inh 15 | PLCg1 ctr inactive | PLCb3 confirm inactive
CCCC(NC(=O)C(C)N1CCN(S(=O)(=O)c2ccccc2)CC1)c1ccccc1 (stereo unspecified)	none
Cc1cn([C@H]2C[C@H](O)[C@@H](CNS(=O)(=O)c3ccc(NS(=O)(=O)N(C)C)cc3)O2)c(=O)[nH]c1=O	none (no result: proCasp3 act, proCasp7 act)
COc1cc(N(CCCn2cnc3c(SC)ncnc32)CCCn2cnc3c(SC)ncnc32)cc(OC)c1OC	none (no result: proCasp3 act, proCasp7 act)
Cc1ccc(CN2CCN(/N=C/c3ccc(C(F)(F)F)cc3)CC2)cc1	PLCg1 inh 10 | PLCg1 ctr inactive | PLCb3 confirm inactive
Cc1cc(C)nc(Nc2nc(C(N)CCc3ccccc3)cs2)n1 (stereo unspecified)	PLCb3 inh 11, PLCg1 inh 14 (no result: proCasp3 act, proCasp7 act) | PLCg1 ctr inactive | PLCb3 confirm inactive
Cc1nc([N+](=O)[O-])c(Br)n1CC(=O)c1cccc([N+](=O)[O-])c1	PLCg1 inh 9.9 | PLCg1 ctr inactive | PLCb3 confirm inactive
O=C(NNC(=O)c1ccncc1)Nc1ccc(N=Nc2ccccc2)cc1	PLCg1 inh 11.6 (no result: proCasp3 act, proCasp7 act) | PLCg1 ctr inactive | PLCb3 confirm inactive
COc1ccc(CCN(C)C2CCCN(C(=O)CCC(F)(F)F)C2)cc1OC (stereo unspecified)	PLCg1 inh 9.6 | PLCg1 ctr inactive | PLCb3 confirm inactive
O=C(NC1=C(Nc2ccc(Cl)cc2)C(=O)c2ccccc2C1=O)c1ccccc1	none
Cc1cccc(N(C)C(=O)C2CCCN2S(=O)(=O)c2cccc3nsnc23)c1 (stereo unspecified)	PLCg1 inh 10.3 | PLCg1 ctr inactive | PLCb3 confirm inactive
COc1cccc(CNC(=O)[C@@H]2CCCN2C(=O)[C@H]2CCCCN2)c1	PLCg1 inh 18 (no result: proCasp3 act, proCasp7 act) | PLCg1 ctr inactive | PLCb3 confirm inactive
Clc1ccc(-c2nnc3n2N=C(c2ccc(-c4ccccc4)cc2)CS3)cc1	none (no result: proCasp3 act, proCasp7 act)
CC(C(=O)O)N1C(=O)/C(=C/C=C/c2ccco2)SC1=S (stereo unspecified)	PLCg1 inh 37 | PLCg1 ctr 20 | PLCb3 confirm inactive
Cc1nn(-c2ccccc2)c(Cl)c1C(=O)NCCCCNC(=O)c1c(C)nn(-c2ccccc2)c1Cl	PLCb3 inh 14, PLCg1 inh 12 | PLCg1 ctr inactive | PLCb3 confirm inactive
CCCCNC(=O)Cn1cnc2sc(C)c(S(=O)(=O)N3CCN(c4ccccc4OC)CC3)c2c1=O	none
CN1CCN(C=NC2=NN(c3cccc(C(F)(F)F)c3)CC2)CC1	none
COC(=O)COc1ccc(S(=O)(=O)NCc2ccco2)cc1Cl	PLCg1 inh 11.0 | PLCg1 ctr inactive | PLCb3 confirm inactive
CNC(=S)NCCN1CCOCC1	none
CCOC(=O)C1CCN(C(=O)COc2ccc(Br)cc2)CC1	PLCg1 inh 11.4 | PLCg1 ctr inactive | PLCb3 confirm inactive
O=C(Nc1nn[nH]n1)C12CC3CC(CC(C3)C1)C2	PLCg1 inh 10.4 | PLCg1 ctr inactive | PLCb3 confirm inactive
CCCn1c(SCC(=O)Nc2nc3c(s2)CCCC3)nc2c1c(=O)n(C)c(=O)n2C	PLCg1 inh 10 | PLCg1 ctr inactive | PLCb3 confirm inactive
Cc1cccn2cc(CCNC(=O)c3ccco3)nc12	none
CCOc1ccc(-n2nnnc2SCC(=O)N2CCOCC2)cc1	none

Screens (PubChem)
